Where “and” joins values, the source holds several entries; their conditions need not be identical. Identical values can stand only once.
How the values were obtained:
Mus musculus [1] = assay: Effect on left testes body weight single oral dose of 10 mg/kg was given and the change after 1 h of dosing was observed.; format: functional, Testis
Procedure, shortened: (§1)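 Male CD-1 outbred Swiss albino mice, single oral gavage in acetate buffer pH 5 (10 mL/kg), 3, 10 or 30 mg/kg, plus vehicle control. Killed on day 1, 3 or 14 after dosing (times are days, not hours). Testes removed, right and left weighed separately, sectioned for histology and scored on a 0–6 spermatogenic index. Body weight change recorded. Mean ± SEM, n = 5; p < 0.05 versus control.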

Mus musculus [2] = assay: Effect on left testes body weight single oral dose of 10 mg/kg was given and the change after 3 hr of dosing was observed.; format: functional, Testis; procedure, shortened: as §1
Mus musculus [3] = assay: Effect on left testes body weight single oral dose of 3 mg/kg was given and the change after 14 hr of dosing was observed.; format: functional, Testis; procedure, shortened: as §1
Mus musculus [4] = assay: tested for its effect on mouse testes weight 3 days after single oral dose (1 mg/kg); format: functional, Testis
Procedure, shortened: (§2)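 Male CD-1 (ICR)BR outbred Swiss albino mice, 5/dose, given one oral gavage dose (10 mL/kg) on day 0 in 0.15 M acetate buffer pH 5, ethanol/Tween-20/water (3:7:90), or 1% Tween-20 in water; vehicle and positive-control groups in each assay. Killed by CO2 72 h later; testes weighed. Expressed as % reduction versus vehicle control; Dunnett's one-tailed t-test.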

Mus musculus [5] = assay: tested for its effect on mouse testes weight 3 days after single oral dose (3 mg/kg); format: functional, Testis; procedure, shortened: as §2
Mus musculus [6] = assay: tested for its effect on spermatogenic index 3 days after single oral dose (1 mg/kg); format: functional
Procedure, shortened: (§3)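 Male CD-1 (ICR)BR outbred Swiss albino mice, 5/dose, single oral gavage dose (10 mL/kg) on day 0 in acetate buffer pH 5 or Tween-20-based vehicle; killed 72 h later. Testis cross-sections scored histologically on a 0–6 spermatogenic index (Sertoli only to >100 late spermatids/tubule). Reported as % reduction versus vehicle control; Dunnett's one-tailed t-test.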

Mus musculus [7] = assay: tested for its effect on spermatogenic index 3 days after single oral dose (3 mg/kg); format: functional; procedure, shortened: as §3
Mus musculus [8] = assay: tested for its effect on spermatogenic index 3 days after single oral dose (30 mg/kg); format: functional; procedure, shortened: as §3
Mus musculus [9] = assay: tested for its effect on testes weight 3 days after single sub cutaneous dose (10 mg/kg); format: functional, Testis
Procedure, shortened: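 CD-1 male mice, 5/dose, injected subcutaneously once (10 mL/kg) on day 0 in ethanol/Tween-20/water (3:7:90); vehicle and positive controls included. Killed by CO2 after 72 h; testes weighed and sectioned, with histology scored as a 0–6 spermatogenic index. Both read-outs given as % reduction from control; Dunnett's one-tailed t-test.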

Mus musculus [10] = assay: Effect on right testes weight single oral dose of 3 mg/kg was given and the change after 3 hr of dosing was observed.; format: functional, Testis; procedure, shortened: as §1
Mus musculus [11] = assay: Effect on right testes weight single oral dose of 30 mg/kg was given and the change after 1 hr of dosing was observed; format: functional, Testis; procedure, shortened: as §1
Mus musculus [12] = assay: Effect on right testes weight single oral dose of 30 mg/kg was given and the change after 14 hr of dosing was observed.; format: functional, Testis; procedure, shortened: as §1
Mus musculus [13] = assay: Effect on right testes weight single oral dose of 30 mg/kg was given and the change after 3 hr of dosing was observed.; format: functional, Testis; procedure, shortened: as §1
Mus musculus [14] = assay: Effect on change in body weight single oral dose of 10 mg/kg was given and the change after 14 hr of dosing was observed.; format: functional; procedure, shortened: as §1
Mus musculus [15] = assay: Effect on change in body weight single oral dose of 3 mg/kg was given and the change after 14 hr of dosing was observed.; format: functional; procedure, shortened: as §1
Mus musculus [16] = assay: Effect on left testes weight single oral dose of 30 mg/kg was given and the change after 1 hr of dosing was observed.; format: functional, Testis; procedure, shortened: as §1
Mus musculus [17] = assay: Effect on left testes weight single oral dose of 30 mg/kg was given and the change after 3 hr of dosing was observed.; format: functional, Testis; procedure, shortened: as §1
Mus musculus [18] = assay: Effect on right testes weight asingle oral dose of 3 mg/kg was given and the change after 14 hr of dosing was observed.; format: functional, Testis; procedure, shortened: as §1
Mus musculus [19] = assay: Effect on right testes weight single oral dose of 10 mg/kg was given and the change after 3 hr of dosing was observed.; format: functional, Testis; procedure, shortened: as §1
Mus musculus [20] = assay: Effect on right testes weight single oral dose of 3 mg/kg was given and the change after 1 hr of dosing was observed. Data are given as mean +/- SEM (N=5), P<0.05, compared to control; format: functional, Testis; procedure, shortened: as §1
Mus musculus [21] = assay: Tested for its effect on mouse testes weight 3 days after single oral dose (30 mg/kg); format: functional, Testis
Procedure, shortened: (§4)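 CD-1 outbred Swiss albino male mice, 5 per dose, single gavage on day 0 at 10 mL/kg. Vehicle was 0.15 M acetate buffer pH 5, ethanol/Tween-20/water (3:7:90), or 1% Tween-20 in water. CO2 euthanasia 72 h later. Testes weighed and histologically scored (spermatogenic index 0–6). Values are % reduction versus the assay's vehicle control. Positive control was 30 mg/kg of the parent compound. Significance by Dunnett's one-tailed t-test, p < 0.05.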

Mus musculus [22] = assay: Tested for its effect on mouse testes weight 3 days after single oral dose (90 mg/kg); format: functional, Testis; procedure, shortened: as §4
Mus musculus [23] = assay: Tested for its effect on mouse testes weight 3 days after single sub cutaneous dose (30 mg/kg); format: functional, Testis
Procedure, shortened: (§5)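 CD-1 outbred Swiss albino male mice, 5 per dose, single subcutaneous injection on day 0 at 10 mL/kg in ethanol/Tween-20/water (3:7:90). Killed 72 h later. Testes weighed and scored for spermatogenic index (0–6). Results are % reduction versus vehicle control. Each assay included a 30 mg/kg positive control. Dunnett's one-tailed t-test, p < 0.05. Oral versus sc route compared by ANOVA.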

Mus musculus [24] = assay: Tested for its effect on mouse testes weight 3 days after single sub cutaneous (10 mg/kg); format: functional, Testis; procedure, shortened: as §5
Mus musculus [25] = assay: Tested for its effect on spermatogenic index 3 days after single oral dose (1 mg/kg),; format: functional; procedure, shortened: as §4
Mus musculus [26] = assay: Tested for its effect on spermatogenic index 3 days after single oral dose (30 mg/kg); format: functional; procedure, shortened: as §4
Mus musculus [27] = assay: Tested for its effect on spermatogenic index 3 days after single oral dose (90 mg/kg); format: functional; procedure, shortened: as §4
Mus musculus [28] = assay: Tested for its effect on spermatogenic index 3 days after single oral dose (90 mg/kg),; format: functional; procedure, shortened: as §4
Mus musculus [29] = assay: Effect on right spermatogenic index single oral dose of 10 mg/kg was given and the change after 3 hr of dosing was observed.; format: functional; procedure, shortened: as §1
Mus musculus [30] = assay: Effect on spermatogenic index single oral dose of 3 mg/kg was given and the change after 1 hr of dosing was observed.; format: functional; procedure, shortened: as §1
Mus musculus [31] = assay: Effect on spermatogenic index single oral dose of 3 mg/kg was given and the change after 14 hr of dosing was observed; format: functional; procedure, shortened: as §1
Mus musculus [32] = assay: Effect on spermatogenic index single oral dose of 3 mg/kg was given and the change after 3 hr of dosing was observed.; format: functional; procedure, shortened: as §1
Mus musculus [33] = assay: Effect on spermatogenic index single oral dose of 30 mg/kg was given and the change after 14 hr of dosing was observed; format: functional; procedure, shortened: as §1
Mus musculus [34] = assay: Effect on spermatogenic index single oral dose of 30 mg/kg was given and the change after 3 hr of dosing was observed.; format: functional; procedure, shortened: as §1
Mus musculus [35] = assay: Tested for its effect on mouse testes weight 3 days after single oral dose (1 mg/kg); format: functional, Testis; procedure, shortened: as §4

Which Testes weight (Mus musculus [1]) does the source give for CCN1CC[C@H]2[C@H](c3ccc(C)cc3)c3cc(C)ccc3[C@H]2C1.Cl here?
The Testes weight was 88.5 mg.

What about the Testes weight (Mus musculus [2]) of the same molecule?
Its Testes weight is 107.8 mg.

What about the Testes weight (Mus musculus [3]) of the same molecule?
The Testes weight was 119.3 mg.

What about the Reduction (Mus musculus [4]) of the same molecule?
The Reduction was 25%.

And the Reduction (Mus musculus [5])?
The Reduction was 13%.

What about the Reduction (Mus musculus [6]) of the same molecule?
The Reduction was 59%.

And the Reduction (Mus musculus [7])?
The Reduction was 31%.

And the Reduction (Mus musculus [8])?
The Reduction was 62%.

What about the Reduction (Mus musculus [9]) of the same molecule?
Its Reduction is 12%.

What about the Testes weight (Mus musculus [10]) of the same molecule?
The Testes weight was 112.6 mg.

What about the Testes weight (Mus musculus [11]) of the same molecule?
The Testes weight was 93.9 mg.

What about the Testes weight (Mus musculus [12]) of the same molecule?
The Testes weight was 49.4 mg and 47.1 mg.

What about the Testes weight (Mus musculus [13]) of the same molecule?
Its Testes weight is 81 mg.

And the “Change in body weight” value (Mus musculus [14])?
Its value is 3.18 g.

What about the “Change in body weight” value (Mus musculus [15]) of the same molecule?
Its value is 3.62 g.

What about the Testes weight (Mus musculus [16]) of the same molecule?
Its Testes weight is 92.8 mg.

And the Testes weight (Mus musculus [17])?
The Testes weight was 78.2 mg.

And the Testes weight (Mus musculus [18])?
The Testes weight was 126.5 mg.

What about the Spermatogenic index (Mus musculus [19]) of the same molecule?
The Spermatogenic index was 5.1.

What about the Testes weight (Mus musculus [19]) of the same molecule?
The Testes weight was 112.3 mg.

And the Testes weight (Mus musculus [20])?
The Testes weight was 104.9 mg.

What about the Reduction (Mus musculus [21]) of the same molecule?
Its Reduction is 24%.

And the Reduction (Mus musculus [22])?
The Reduction was 10%.

And the Reduction (Mus musculus [23])?
Its Reduction is 14%.

And the Reduction (Mus musculus [24])?
Its Reduction is -3%.

And the Reduction (Mus musculus [25])?
Its Reduction is 7%.

What about the Reduction (Mus musculus [26]) of the same molecule?
The Reduction was 50% and 39%.

What about the Reduction (Mus musculus [27]) of the same molecule?
The Reduction was -9%.

What about the Reduction (Mus musculus [28]) of the same molecule?
Its Reduction is 5%.

What about the Spermatogenic index (Mus musculus [29]) of the same molecule?
The Spermatogenic index was 3.5.

What about the Spermatogenic index (Mus musculus [30]) of the same molecule?
The Spermatogenic index was 6.

And the Spermatogenic index (Mus musculus [31])?
Its Spermatogenic index is 6.

And the Spermatogenic index (Mus musculus [32])?
Its Spermatogenic index is 5.8.

And the Spermatogenic index (Mus musculus [33])?
The Spermatogenic index was 1.7.

What about the Spermatogenic index (Mus musculus [34]) of the same molecule?
The Spermatogenic index was 3.

What about the Reduction (Mus musculus [35]) of the same molecule?
Its Reduction is 11%.

— ChEMBL document CHEMBL1128250, “Structure-activity studies of 2,3,4,4a,5,9b-hexahydroindeno[1,2-c]pyridines as antispermatogenic agents for male contraception” (1995)
